Laboratory results from ChEMBL document CHEMBL1128256, “Synthesis, biological evaluation, and structure analysis of a series of new 1,5-anhydrohexitol nucleosides” (J Med Chem, 1995).
≈ marks a conversion by molar mass, not a printed value.

Assays:
E6SM [1] = assay: Tested for the minimum inhibitory concentration required to reduce herpes simplex virus type 2 (HSV-2) strain G induced cytopathogenicity by 50%.; format: functional; conditions: Homo sapiens
Method in brief: (§1)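 Inhibition of virus-induced cytopathogenicity in human embryonic skin-muscle (E6SM) fibroblasts seeded in 96-well trays. Viruses were HSV-1 (KOS, F, McIntyre), TK- HSV-1 B2006, TK-/TK+ HSV-1 clinical isolate VMW-1837 and HSV-2 (G, 196, Lyons). […] MCC is the lowest concentration giving microscopically detectable alteration of normal cell morphology; highest concentration tested was 400 µg/mL.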

E6SM [2] = assay: Tested for the minimum inhibitory concentration required to reduce thymidine kinase deficient herpes simplex virus type 1 (TK- / TK+ HSV-1) strain VMW-1837 induced cytopathogenicity by 50%.; format: functional; conditions: Homo sapiens; method in brief: as §1
E6SM [3] = assay: Tested for the minimum inhibitory concentration required to reduce vesicular stomatitis virus(VSV) induced cytopathogenicity by 50%; format: functional; conditions: Homo sapiens
E6SM [4] = assay: Tested for the minimum cytotoxic concentration required to cause a microscopically detectable alteration of normal cell morphology in human embryonic skin muscle (E6SM) fibroblast cell cultures.; format: functional; method in brief: as §1
HEL [5] = assay: Tested for the inhibitory concentration required to reduce TK+ Varicella-Zoster virus (TK+ VZV) strain YS plaque formation by 50%; format: functional, cell-based; conditions: Homo sapiens
E6SM [6] = assay: Tested for the minimum inhibitory concentration required to reduce herpes simplex virus type 1 (HSV-1) strain KOS induced cytopathogenicity by 50%.; format: functional; conditions: Homo sapiens; method in brief: as §1
E6SM [7] = assay: Tested for the minimum inhibitory concentration required to reduce vaccinia virus(VV) induced cytopathogenicity by 50%.; format: functional; conditions: Homo sapiens
HEL [8] = assay: Tested for the cytotoxic concentration, required to reduce cell growth by 50% in human embryonic lung (HEL) cells.; format: functional
Method in brief: (§2)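 Virus plaque formation assay in human embryonic lung (HEL) cells seeded in 96-well trays. Targets were TK+ VZV (Oka, YS), TK- VZV (07/1, YS/R) and CMV (AD169, Davis). Value is the concentration that reduces plaque number by 50%. Cytotoxicity in HEL cells was taken as the concentration that reduces cell growth by 50%.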

HEL [9] = assay: Tested for the inhibitory concentration required to reduce thymidine kinase deficient Varicella-Zoster virus (TK- VZV) strain YS/R plaque formation by 50%.; format: functional, cell-based; conditions: Homo sapiens
E6SM [10] = assay: Tested for the minimum inhibitory concentration required to reduce thymidine kinase deficient herpes simplex virus type 1 (TK- HSV-1) strain B2006 induced cytopathogenicity by 50%.; format: functional; conditions: Homo sapiens; method in brief: as §1
HEL [11] = assay: Tested for the inhibitory concentration required to reduce thymidine kinase plus Varicella-Zoster virus (TKplus VZV) strain OKA plaque formation by 50%.; format: functional, cell-based; conditions: Homo sapiens; method in brief: as §2
HEL [12] = assay: Tested for the inhibitory concentration required to reduce cytomegalovirus (CMV) strain Davis plaque formation by 50%.; format: functional, cell-based; conditions: Homo sapiens; method in brief: as §2
HEL [13] = assay: Tested for the inhibitory concentration required to reduce thymidine kinase deficient Varicella-Zoster virus (TK- VZV) strain 07/1 plaque formation by 50%.; format: functional, cell-based; conditions: Homo sapiens
HEL [14] = assay: Tested for the inhibitory concentration required to reduce cytomegalovirus (CMV) strain AD-169 plaque formation by 50%.; format: functional, cell-based; conditions: Homo sapiens; method in brief: as §2
E6SM [15] = assay: Tested for the minimum inhibitory concentration required to reduce herpes simplex virus type 2 (HSV-2) strain Lyons induced cytopathogenicity by 50%.; format: functional; conditions: Homo sapiens; method in brief: as §1
E6SM [16] = assay: Tested for the minimum inhibitory concentration required to reduce herpes simplex virus type 1 (HSV-1) strain F induced cytopathogenicity by 50%.; format: functional; conditions: Homo sapiens; method in brief: as §1
E6SM [17] = assay: Tested for the minimum inhibitory concentration required to reduce herpes simplex virus type 1 (TK- / TK+ HSV-1) strain VMW-1837 induced cytopathogenicity by 50%.; format: functional; conditions: Homo sapiens; method in brief: as §1
E6SM [18] = assay: Tested for the minimum inhibitory concentration required to reduce herpes simplex virus type 1 (HSV-1) strain McIntyre induced cytopathogenicity by 50%.; format: functional; conditions: Homo sapiens; method in brief: as §1
E6SM [19] = assay: Tested for the minimum inhibitory concentration required to reduce herpes simplex virus type 2 (HSV-2) strain 196 induced cytopathogenicity by 50%.; format: functional; conditions: Homo sapiens; method in brief: as §1
HEL [20] = assay: Tested for the inhibitory concentration required to reduce TK+ Varicella-Zoster virus (TK+ VZV) strain OKA plaque formation by 50%.; format: functional, cell-based; conditions: Homo sapiens
Mus musculus = species on record: Mus musculus; assay: Inhibition constant assumed to reflect the affinity for the transport site in mouse erythrocytes; format: functional
Method in brief: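 Thymidine influx competition in erythrocytes from male B6D2F1 mice, 10% hematocrit in buffered saline, room temperature. [methyl-3H]thymidine at 0.1, 0.2, 0.5 and 1 mM, alone or with inhibitor at 0.053–1.05 mM. Influx stopped after 3 s with NBMPR. Pellets extracted in 5% perchloric acid and counted by scintillation. Zero-time trapping subtracted. Duplicate samples. Ki from Dixon plot.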

Structure (SMILES)	MIC (E6SM [1]) [µg/mL]	MIC (E6SM [3]) [µg/mL]	MCC (E6SM [4]) [µg/mL]	IC50 (HEL [5]) [µg/mL]	MIC (E6SM [6]) [µg/mL]	MIC (E6SM [7]) [µg/mL]	CC50 (HEL [8]) [µg/mL]	IC50 (HEL [9]) [µg/mL]	MIC (E6SM [10]) [µg/mL]	IC50 (HEL [12]) [µg/mL]	IC50 (HEL [13]) [µg/mL]	IC50 (HEL [14]) [µg/mL]	MIC (E6SM [15]) [µg/mL]	MIC (E6SM [16]) [µg/mL]	MIC (E6SM [17]) [µg/mL]	MIC (E6SM [18]) [µg/mL]	MIC (E6SM [19]) [µg/mL]	IC50 (HEL [20]) [µg/mL]	other results
Nc1nc(=O)n(C2COC(CO)C(O)C2)cc1F (stereo not drawn)	2 (≈ 7.71 µM)	> 200	> 400	3.5 (≈ 13.5 µM)	0.2 (≈ 0.771 µM)	0.2 (≈ 0.771 µM)	2 (≈ 7.71 µM)	7 (≈ 27 µM)	0.07 (≈ 0.27 µM)	0.5 (≈ 1.93 µM)	5 (≈ 19.3 µM)	0.9 (≈ 3.47 µM)							MIC (E6SM [2]): 2 µg/mL (≈ 7.71 µM); IC50 (HEL [11]): 2.9 µg/mL
Nc1ncnc2c1ncn2C[C@@H](CO)OCP(=O)(O)O	0.02 (≈ 0.066 µM)	> 400	> 400		0.2 (≈ 0.66 µM)	0.7 (≈ 2.31 µM)			1 (≈ 3.3 µM)				0.1 (≈ 0.33 µM)	0.2 (≈ 0.66 µM)	1 (≈ 3.3 µM)	2 (≈ 6.6 µM)	0.07 (≈ 0.231 µM)		
O=c1[nH]c(=O)n(C2COC(CO)C(O)C2)cc1I (stereo not drawn)	0.4 (≈ 1.09 µM)		> 400	> 100	0.02 (≈ 0.0543 µM)	200 (≈ 543 µM)	> 50	> 100	> 400	> 40	> 100	> 40	0.4 (≈ 1.09 µM)	0.01 (≈ 0.0272 µM)		0.04 (≈ 0.109 µM)	0.7 (≈ 1.9 µM)	> 100	MIC (E6SM [2]): 4 µg/mL (≈ 10.9 µM)
O=c1ccn([C@H]2C[C@H](O)[C@@H](CO)O2)c(=O)[nH]1 [DEOXYURIDINE]																			Ki (Mus musculus): 110 µM
Nc1nc(=O)n(C2COC(CO)C(O)C2)cc1Cl (stereo not drawn)	300 (≈ 1090 µM)		> 400	> 40	300 (≈ 1090 µM)		> 50	> 40	> 400	> 40	> 40	> 40	300 (≈ 1090 µM)	150 (≈ 544 µM)	300 (≈ 1090 µM)	300 (≈ 1090 µM)	300 (≈ 1090 µM)	40 (≈ 145 µM)	
Nc1nc2c(ncn2COC(CO)CO)c(=O)[nH]1 [GANCICLOVIR]				0.072 (≈ 0.282 µM)			> 200	0.9 (≈ 3.53 µM)		6.2 (≈ 24.3 µM)	0.1 (≈ 0.392 µM)	2.9 (≈ 11.4 µM)						0.02 (≈ 0.0784 µM)	
O=c1[nH]c(=O)n(C2COC(CO)C(O)C2)cc1/C=C/Br (stereo not drawn)	150 (≈ 432 µM)		> 400	1.4 (≈ 4.03 µM)	0.4 (≈ 1.15 µM)		50 (≈ 144 µM)	40 (≈ 115 µM)	> 100	23 (≈ 66.3 µM)	20 (≈ 57.6 µM)	> 10	70 (≈ 202 µM)	2 (≈ 5.76 µM)	70 (≈ 202 µM)	0.4 (≈ 1.15 µM)	70 (≈ 202 µM)	1.4 (≈ 4.03 µM)	
Nc1nc(N)c2ncn(C3COC(CO)C(O)C3)c2n1 (stereo not drawn)	0.7 (≈ 2.5 µM)	> 200	> 400	2 (≈ 7.14 µM)	0.2 (≈ 0.714 µM)	7 (≈ 25 µM)	25 (≈ 89.2 µM)	5 (≈ 17.8 µM)	7 (≈ 25 µM)	0.8 (≈ 2.85 µM)	2.4 (≈ 8.56 µM)	2 (≈ 7.14 µM)			0.7 (≈ 2.5 µM)			1.2 (≈ 4.28 µM)	
Nc1nc2c(ncn2COCCO)c(=O)[nH]1 [ACYCLOVIR]							> 200					20 (≈ 88.8 µM)							
Nc1nc(=O)n(C2COC(CO)C(O)C2)cc1I (stereo not drawn)	7 (≈ 19.1 µM)	> 400	> 400	> 40	2 (≈ 5.45 µM)	150 (≈ 409 µM)	> 50	7.6 (≈ 20.7 µM)	300 (≈ 817 µM)	> 40		> 40	20 (≈ 54.5 µM)	0.7 (≈ 1.91 µM)	70 (≈ 191 µM)	2 (≈ 5.45 µM)	20 (≈ 54.5 µM)	> 40	
CCc1cn(C2COC(CO)C(O)C2)c(=O)[nH]c1=O (stereo not drawn)	0.4 (≈ 1.48 µM)		> 400	> 50	0.02 (≈ 0.074 µM)	200 (≈ 740 µM)	> 50	> 50	> 400	> 50	> 50	> 50			0.4 (≈ 1.48 µM)			> 50	
